Data set [1] deals with SH-SY5Y. Description: Cytotoxicity against human SH-SY5Y cells after 48 hrs by MTS reduction assay. Format: cell-based.
A short description of data set [2]: Lipophilicity, log D of the compound. It is filed as physicochemical. The conditions noted are these: octanol/water.
Data set [3] can be described thus: Solubility in water. It is filed as physicochemical. The essentials:
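Excess solid in double-distilled water was sonicated 5 min, then stirred overnight to equilibrium at 25 ± 0.1 °C and centrifuged. Supernatant absorbance was read at 515–518 nm and quantified against per-compound standard reference curves.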

Data set [4] relates to Glycogen synthase kinase-3 (Sus scrofa). The data set is described as follows: Inhibition of pig GSK3alpha/beta.
Data set [5] can be described thus: Dissociation constant, pKa of the compound. It is filed as physicochemical.
Data set [6] can be described thus: Inhibition of human recombinant CDK5/p25 expressed in Escherichia coli.
The target of data set [7] is T1, Glycogen synthase kinase-3 (Homo sapiens, UniProt P49840+P49841). Description: Inhibition of GSK3-mediated beta-catenin phosphorylation in human SH-SY5Y cells in presence of MG132 by ELISA.
T1 sequence (P49840 whole entry, looked up): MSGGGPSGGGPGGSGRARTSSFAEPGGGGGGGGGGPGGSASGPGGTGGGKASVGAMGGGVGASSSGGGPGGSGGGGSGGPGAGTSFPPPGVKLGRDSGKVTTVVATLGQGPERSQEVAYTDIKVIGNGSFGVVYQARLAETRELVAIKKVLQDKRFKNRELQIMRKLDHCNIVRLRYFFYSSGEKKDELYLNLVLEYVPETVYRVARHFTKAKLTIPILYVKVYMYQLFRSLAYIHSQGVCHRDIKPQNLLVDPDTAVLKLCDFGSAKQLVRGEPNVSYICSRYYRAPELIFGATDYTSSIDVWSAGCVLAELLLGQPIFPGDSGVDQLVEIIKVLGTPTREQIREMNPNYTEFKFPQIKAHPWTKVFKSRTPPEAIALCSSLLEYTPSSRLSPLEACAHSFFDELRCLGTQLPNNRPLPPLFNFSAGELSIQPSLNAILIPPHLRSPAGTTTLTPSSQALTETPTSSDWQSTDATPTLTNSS
T1 sequence (P49841 whole entry, looked up): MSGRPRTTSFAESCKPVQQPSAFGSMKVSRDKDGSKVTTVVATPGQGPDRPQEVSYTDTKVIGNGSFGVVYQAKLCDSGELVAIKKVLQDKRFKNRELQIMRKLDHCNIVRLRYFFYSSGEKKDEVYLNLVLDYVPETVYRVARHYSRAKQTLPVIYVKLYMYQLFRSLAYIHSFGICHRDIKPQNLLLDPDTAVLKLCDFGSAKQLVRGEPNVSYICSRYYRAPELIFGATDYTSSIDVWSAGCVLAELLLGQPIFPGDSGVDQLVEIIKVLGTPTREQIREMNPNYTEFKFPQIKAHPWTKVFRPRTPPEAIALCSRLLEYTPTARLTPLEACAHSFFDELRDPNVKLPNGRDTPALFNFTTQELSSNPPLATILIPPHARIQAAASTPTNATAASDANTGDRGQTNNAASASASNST
Data set [8] deals with T1, Glycogen synthase kinase-3. The data set is described as follows: Inhibition of GSK3-mediated beta-catenin phosphorylation in human SH-SY5Y cells in presence of MG132 by Western blot analysis.
Data set [9] concerns Rat1. The data set is described as follows: Effect on circadian rhythm in Pper2::Fluc transfected Rat1 cells assessed as shortening of period length at 10 uM. It is filed as functional, cell-based. The conditions noted are these: Rattus norvegicus. The method in brief:
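Rat-1 fibroblasts stably carrying PPer2::Fluc, grown to confluence, synchronized with 0.1 μM dexamethasone (1 h in Experimental, 2 h in legend), then moved to phenol-red-free assay medium with 0.1 mM luciferin. Compounds at 10 μM added before dish sealing and left continuously; DMSO solvent control. Luminescence recorded 4–5 days or more; period derived by regression analysis.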

Calls of active or inactive are those of the source. The calls are words filed in the database; no cut-off is given here.

These results are taken from ChEMBL document CHEMBL1140158, “Soluble 3',6-substituted indirubins with enhanced selectivity toward glycogen synthase kinase -3 alter circadian period” (J Med Chem, 2008).

As to `Cl.O=C1Nc2cc(Br)ccc2/C1=C1/Nc2ccccc2/C1=N\OCCN1CCCC1`, the IC50 was found to be 4200 nM in data set [1] (Homo sapiens, SH-SY5Y, 48 h); 54 nM in data set [4]; 100 nM in data set [6]. Moreover, in data set [2], the pH-dependent lipophilicity (logD) was 1.16. Moreover, in [3], the thermodynamic solubility turned out to be 195 µg/mL. Also, the pKa in data set [5] is 9.18.
For `O=C1Nc2cc(Br)ccc2/C1=C1/Nc2ccccc2/C1=N\OCCN1CCN(CCOCCO)CC1` [listing 1 of 2 here], the IC50 in [7] is 2900 nM; in [4] it was 14 nM; in data set [6], 310 nM.
Take `CN(CCO/N=C1/C(=C2/C(=O)Nc3cc(Br)ccc32)Nc2ccccc21)CC(O)CO` (stereo unspecified): the IC50 was 5800 nM in data set [1] (Homo sapiens, SH-SY5Y, 48 h); 67 nM in data set [4]; 240 nM in data set [6].
Regarding `O=C1Nc2cc(Br)ccc2/C1=C1/Nc2ccccc2/C1=N\OCCN1CCCC1`, the IC50 in [1] (sh-sy5y) was determined as 5500 nM; in data set [4], 26 nM; in [6], 130 nM.
With `Cl.Cl.O=C1Nc2cc(Br)ccc2/C1=C1/Nc2ccccc2/C1=N\OCCN1CCNCC1`, the IC50 in [1] (sh-sy5y) was 5900 nM; in data set [7] it was 220 nM; in [6], 180 nM. In data set [2], the logD was -0.87. The compound further showed a solubility (thermodynamic) in data set [3] of 1610 µg/mL. This compound returned a pKa in data set [5] of 8.85.
As to `COCCN1CCN(CCO/N=C2/C(=C3/C(=O)Nc4cc(Br)ccc43)Nc3ccccc32)CC1.Cl.Cl`, the IC50 in [1] (Homo sapiens, SH-SY5Y, 48 h) was more than 100000 nM; in [4], 20 nM; in data set [6], 400 nM. In data set [2], the logD amounted to 1.9. Moreover, the thermodynamic solubility in data set [3] was 570 µg/mL. The pKa in data set [5] came out at 7.47.
Consider `CN(C)CCO/N=C1/C(=C2/C(=O)Nc3cc(Br)ccc32)Nc2ccccc21.Cl`, for which the log distribution coefficient (logD) in data set [2] was determined as 1.69. The solubility (thermodynamic) in [3] was 141 µg/mL. In data set [5], this compound gave a pKa of 8.59.
The matching figures for `Cl.Cl.O=C1Nc2cc(Br)ccc2/C1=C1/Nc2ccccc2/C1=N\OCCN1CCN(CCO)CC1`: 1.41, 1140 µg/mL and 7.65.
As to `CCN(CC)CCO/N=C1/C(=C2/C(=O)Nc3cc(Br)ccc32)Nc2ccccc21.Cl`, the half-maximal inhibitory concentration (IC50) in [1] (Homo sapiens, SH-SY5Y, 48 h) was more than 100000 nM; in data set [4], 27 nM; in data set [6], 40 nM. In [2], this compound registered a logD of 1.19. In data set [3], this compound had a solubility (thermodynamic) of 192 µg/mL. This compound also yielded a pKa in [5] of 9.38.
For the compound `O=C1Nc2cc(Br)ccc2/C1=C1/Nc2ccccc2/C1=N\OCCO`, the IC50 in data set [1] (Homo sapiens, SH-SY5Y, 48 h) is more than 100000 nM; in data set [6], more than 10000 nM.
As to `Cl.Cl.O=C1Nc2cc(Br)ccc2/C1=C1/Nc2ccccc2/C1=N\OCCN1CCN(CCOCCO)CC1`, the IC50 in data set [1] (Homo sapiens, SH-SY5Y, 48 h) came to 97600 nM; in [4], 33 nM; in data set [6], 330 nM. The compound also came in with a pH-dependent lipophilicity (logD) in [2] of 1.46. The solubility (thermodynamic) in [3] was 4250 µg/mL. The same compound showed a pKa in data set [5] of 7.58.
As to `COCCN1CCN(CCO/N=C2/C(=C3/C(=O)Nc4cc(Br)ccc43)Nc3ccccc32)CC1`, the 50% inhibitory concentration (IC50) in data set [4] came out at 11 nM; in [6], 500 nM.
With `CN1CCN(CCO/N=C2/C(=C3/C(=O)Nc4cc(Br)ccc43)Nc3ccccc32)CC1.Cl.Cl`, the IC50 in data set [1] (Homo sapiens, SH-SY5Y, 48 h) was 5400 nM; in data set [4] it was 5 nM; in [6], 300 nM. Moreover, in [2], the log distribution coefficient (logD) amounted to 1.74. Besides, the solubility (thermodynamic) in data set [3] came to 1500 µg/mL. In data set [5], this compound had a pKa of 7.65.
For the compound `CCN(CC)CCO/N=C1/C(=C2/C(=O)Nc3cc(Br)ccc32)Nc2ccccc21`, the IC50 came out at 78000 nM in [1] (sh-sy5y), 35 nM in [4] and 20 nM in data set [6].
In turn, `O=C1Nc2cc(Br)ccc2/C1=C1/Nc2ccccc2/C1=N\OCCN(CCO)CCO` registered a concentration for half-maximal inhibition (IC50) in data set [1] (Homo sapiens, SH-SY5Y, 48 h) of 6600 nM.
In the case of `O=C1Nc2cc(Br)ccc2/C1=C1/Nc2ccccc2/C1=N\OCC(O)CO` (stereo unspecified), the IC50 in data set [1] (Homo sapiens, SH-SY5Y, 48 h) amounted to 940 nM; in [4], 34 nM; in data set [6], 25 nM.
With `Cn1c(O)c(-c2[nH]c3ccccc3c2N=O)c2ccc(Br)cc21`, in data set [8], the outcome was inactive.
`CN1CCN(CCO/N=C2/C(=C3/C(=O)Nc4cc(Br)ccc43)Nc3ccccc32)CC1`: the IC50 in data set [4] came out at 7 nM; in data set [6], 400 nM.
Turning to `CCN(CC)C(=O)O/N=C1/C(=C2/C(=O)Nc3cc(Br)ccc32)Nc2ccccc21`, the 50% inhibitory concentration (IC50) in data set [1] (Homo sapiens, SH-SY5Y, 48 h) is more than 100000 nM; in [4] it was 30 nM; in data set [6], 10000 nM.
Turning to `O=C1Nc2cc(Br)ccc2/C1=C1/Nc2ccccc2/C1=N\OCCN1CCN(CCO)CC1`, in data set [7], the IC50 was determined as 700 nM.
Same read-out and setting: the value for `Cl.O=C1Nc2cc(Br)ccc2/C1=C1/Nc2ccccc2/C1=N\OCCN(CCO)CCO` was 320 nM.
Regarding `O=C1Nc2cc(Br)ccc2/C1=C1/Nc2ccccc2/C1=N\OCCN1CCN(CCOCCO)CC1` [listing 2 of 2 here], the outcome in data set [9] was Active.
For `O=C1Nc2cc(Br)ccc2/C1=C1/Nc2ccccc2/C1=N\OCCN1CCNCC1`, the values for the IC50 in data set [1] (sh-sy5y) and in data set [7] were 13200 nM and 150 nM, respectively.
As to `O=C1Nc2cc(Br)ccc2/C1=C1/Nc2ccccc2/C1=N\OCCBr`, the 50% inhibitory concentration (IC50) in data set [1] (Homo sapiens, SH-SY5Y, 48 h) was more than 100000 nM; in [4] it was 140 nM; in data set [6], more than 10000 nM.
